# Laboratory results taken from ChEMBL document CHEMBL3232832, “Derivatives of dibenzothiophene for positron emission tomography imaging of α7-nicotinic acetylcholine receptors” (J Med Chem, 2013).
# Columns and labels:
# Nucleic Acid [1] = test: Ratio of drug uptake in cortex to cerebellum in CD-1 mouse at 0.67 MBq after 5 to 120 mins; assay type: ADME; conditions: in vivo
# [2] = Selectivity ratio of Ki for human 5HT3 receptor to Ki for rat cortical membrane alpha7 nAChR
# [3] = Selectivity ratio of Ki for alpha4beta2 nAChR (unknown origin) to Ki for rat cortical membrane alpha7 nAChR
# [4] = Ratio of drug uptake in cortex to cerebellum in mouse; assay type: ADME, organism-based; conditions: in vivo
# [5] = target: T1, Neuronal acetylcholine receptor subunit alpha-7 (Rattus norvegicus, UniProt Q05941); test: Displacement of [125I]alpha-bungarotoxin from Sprague-Dawley rat brain alpha7-nAChR after 3 hrs
# [6] = target: Neuronal acetylcholine receptor subunit alpha-7 (Homo sapiens, UniProt P36544); test: Binding affinity to alpha7 nAChR (unknown origin)
# [7] = target: T1, Neuronal acetylcholine receptor subunit alpha-7; test: Binding affinity to rat brain alpha7 nAChR
# [8] = target: T1, Neuronal acetylcholine receptor subunit alpha-7; test: Displacement of [125I]alpha-bungarotoxin from rat cortical membrane alpha7-nAChR after 150 mins by gamma-counting analysis
# [9] = target: T1, Neuronal acetylcholine receptor subunit alpha-7; test: Displacement of [125I]-alpha-BTX from rat alpha7-nAChR after 2 hrs by scintillation counting analysis
# Nucleic Acid [10] = test: Ratio of drug uptake in cortex to cerebellum in Danish Landrace pig; assay type: ADME, tissue-based, Sus scrofa; conditions: in vivo
# [11] = target: T1, Neuronal acetylcholine receptor subunit alpha-7; test: Displacement of [3H]MLA from rat alpha7 nAChR
# Cerebellum [12] = test: Drug uptake in CD-1 mouse cerebellum at 0.07 mCi, iv after 90 mins in presence of 3-(1,4-Diazabicyclo[3.2.2]nonan-4-yl)-6-fluorodibenzo[b,d]thiophene 5,5-Dioxide; assay type: ADME, organism-based; conditions: in vivo, 1.5 h
# How it was run: (§1)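 Male CD-1 mice, n=3. [18F] radiotracer (70 µCi, 0.2 mL) given i.v. together with unlabeled blocker in saline pH 5.5. Brain regions dissected at 90 min, gamma counted, expressed as %ID/g.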
# [13] = Drug uptake in CD-1 mouse frontal cortex at 70 uCi, iv followed by compound washout by gamma-counting analysis; assay type: ADME, organism-based; conditions: in vivo
# How it was run: (§2)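 Male CD-1 mice (25–30 g), three per time point. [18F] radiotracer (70 µCi, SA 8000–12000 mCi/µmol, in 0.2 mL saline) given by tail vein. Killed at several times up to 90 min. Dissected regions weighed and gamma counted against injectate standards, giving %ID/g.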
# Cerebellum [14] = test: Drug uptake in CD-1 mouse cerebellum at 70 uCi, iv followed by compound washout by gamma-counting analysis; assay type: ADME, organism-based; conditions: in vivo; how it was run: as §2
# Cerebellum [15] = test: Drug uptake in CD-1 mouse colliculus at 0.07 mCi, iv after 90 mins relative to drug uptake in CD-1 mouse cerebellum; assay type: ADME, organism-based; conditions: in vivo, 1.5 h
# [16] = Drug uptake in CD-1 mouse superior and inferior colliculus at 70 uCi, iv followed by compound washout by gamma-counting analysis; assay type: ADME, organism-based; conditions: in vivo
# How it was run: (§3)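 Male CD-1 mice (25–30 g) given [18F]radioligand i.v. into a lateral tail vein (70 µCi, 8000–12000 mCi/µmol, in 0.2 mL saline). Killed by cervical dislocation at various times, three per time point. Brains dissected on ice; regions weighed and gamma-counted with injectate standards. Result as %ID/g.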
# Nucleic Acid [17] = test: Ratio of drug uptake from hippocampus to cerebellum in CD-1 mouse after 90 mins; assay type: ADME, nucleic-acid assay; conditions: 1.5 h
# Cerebellum [18] = test: Drug uptake in CD-1 mouse cerebellum at 0.07 mCi, iv after 90 mins in presence of 3-(1,4-Diazabicyclo[3.2.2]nonan-4-yl)dibenzo[b,d]-thiophene 5,5-dioxide; assay type: ADME, organism-based; conditions: in vivo, 1.5 h
# Nucleic Acid [19] = test: Ratio of drug uptake from superior and inferior colliculus to cerebellum in CD-1 mouse after 90 mins; assay type: ADME, nucleic-acid assay; conditions: 1.5 h
# How it was run: (§4)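 CD-1 mouse baseline biodistribution after i.v. [18F]radioligand (70 µCi, 8000–12000 mCi/µmol, in 0.2 mL saline), three mice per time point to 90 min. Regional gamma-counting gave %ID/g, and each region was expressed as a ratio to cerebellum.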
# Cerebellum [20] = test: Ratio of clearance in CD-1 mouse cerebellum to clearance in CD-1 mouse other brain tissues at 70 uCi, iv followed by compound washout after 90 mins by gamma-counting analysis; assay type: ADME, organism-based; conditions: in vivo, 1.5 h; how it was run: as §4
# Brain = test: Drug uptake in CD-1 mouse other brain regions at 0.07 mCi, iv after 90 mins in presence of 3-(1,4-Diazabicyclo[3.2.2]nonan-4-yl)dibenzo[b,d]-thiophene 5,5-dioxide; assay type: ADME, organism-based; conditions: in vivo, 1.5 h
# How it was run: (§5)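 Male CD-1 mice. [18F]tracer (0.07 mCi, SA 11000 mCi/µmol, i.v.) co-injected with α7 antagonist blocker at 0.001, 0.0045 or 0.014 mg/kg, handled as in the dose-escalation blockade. Brain regions harvested at 90 min and gamma-counted. %ID/g, mean ± SD, n=3; ANOVA versus controls.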
# Thalamus = test: Drug uptake in CD-1 mouse thalamus at 70 uCi, iv followed by compound washout by gamma-counting analysis; assay type: ADME, organism-based; conditions: in vivo; how it was run: as §3
# [21] = Drug uptake in CD-1 mouse superior and inferior colliculus at 0.07 mCi, iv after 90 mins in presence of 3-(1,4-Diazabicyclo[3.2.2]nonan-4-yl)dibenzo[b,d]-thiophene 5,5-dioxide; assay type: ADME, organism-based; conditions: in vivo, 1.5 h; how it was run: as §5
# Striatum = test: Drug uptake in CD-1 mouse striatum at 70 uCi, iv followed by compound washout by gamma-counting analysis; assay type: ADME, organism-based; conditions: in vivo; how it was run: as §3
# Cerebellum [22] = test: Drug uptake in CD-1 mouse cerebellum at 0.07 mCi, iv after 90 mins in presence of 7-(1,4-Diazabicyclo[3.2.2]nonan-4-yl)-2-fluorodibenzo[b,d]-thiophene 5,5-Dioxide; assay type: ADME, organism-based; conditions: in vivo, 1.5 h; how it was run: as §1
# Mus musculus [23] = test: Toxicity in CD-1 mouse assessed as change in locomotor activity at 0.07 mCi, iv after 90 mins in presence of 7-(1,4-Diazabicyclo[3.2.2]nonan-4-yl)-2-fluorodibenzo[b,d]-thiophene 5,5-Dioxide; assay type: organism-based; conditions: in vivo, 1.5 h
# How it was run: (§6)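 CD-1 mice observed for behavioral and locomotor changes during self-blockade studies. [18F]tracer (0.07 mCi, i.v.) was co-injected with the non-radioactive ligand at 0.3 or 0.2 mg/kg i.v., dissolved in saline at pH 5.5. Brains were harvested at 90 min.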
# Hippocampus [24] = test: Drug uptake in CD-1 mouse hippocampus at 70 uCi, iv followed by compound washout by gamma-counting analysis; assay type: ADME, organism-based; conditions: in vivo; how it was run: as §2
# Hippocampus [25] = test: Drug uptake in CD-1 mouse hippocampus at 0.07 mCi, iv after 90 mins in presence of 3-(1,4-Diazabicyclo[3.2.2]nonan-4-yl)dibenzo[b,d]-thiophene 5,5-dioxide; assay type: ADME, organism-based; conditions: in vivo, 1.5 h
# Nucleic Acid [26] = test: Ratio of drug uptake from cortex to cerebellum in CD-1 mouse after 90 mins; assay type: ADME, tissue-based; conditions: 1.5 h
# Mus musculus [27] = test: Toxicity in CD-1 mouse assessed as change in behavioral activity at 0.07 mCi, iv after 90 mins in presence of 7-(1,4-Diazabicyclo[3.2.2]nonan-4-yl)-2-fluorodibenzo[b,d]-thiophene 5,5-Dioxide; assay type: organism-based; conditions: in vivo, 1.5 h; how it was run: as §6
# Nucleic Acid [28] = test: Ratio of drug uptake in cortex to cerebellum in CD-1 mouse by gamma-counting analysis; assay type: ADME, tissue-based; conditions: in vivo
# Nucleic Acid [29] = test: Ratio of drug uptake in cortex to cerebellum in pig; assay type: ADME, tissue-based, Sus scrofa; conditions: in vivo
# Chain of Neuronal acetylcholine receptor subunit alpha-7 (Homo sapiens, UniProt P36544) (P36544 whole entry): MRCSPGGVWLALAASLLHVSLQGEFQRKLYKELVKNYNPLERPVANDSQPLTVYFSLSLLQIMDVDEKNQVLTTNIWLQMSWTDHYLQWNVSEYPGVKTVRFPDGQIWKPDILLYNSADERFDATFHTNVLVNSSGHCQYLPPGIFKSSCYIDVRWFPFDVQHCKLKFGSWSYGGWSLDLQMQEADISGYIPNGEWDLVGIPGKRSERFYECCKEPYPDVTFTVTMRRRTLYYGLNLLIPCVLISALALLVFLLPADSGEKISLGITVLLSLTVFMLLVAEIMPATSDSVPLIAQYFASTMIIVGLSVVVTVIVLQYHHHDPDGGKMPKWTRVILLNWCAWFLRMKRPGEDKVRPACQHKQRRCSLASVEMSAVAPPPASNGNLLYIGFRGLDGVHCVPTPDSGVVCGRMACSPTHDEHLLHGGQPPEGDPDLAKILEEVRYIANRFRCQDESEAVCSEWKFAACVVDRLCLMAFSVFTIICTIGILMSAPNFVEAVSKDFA
# T1 sequence (Q05941 whole entry): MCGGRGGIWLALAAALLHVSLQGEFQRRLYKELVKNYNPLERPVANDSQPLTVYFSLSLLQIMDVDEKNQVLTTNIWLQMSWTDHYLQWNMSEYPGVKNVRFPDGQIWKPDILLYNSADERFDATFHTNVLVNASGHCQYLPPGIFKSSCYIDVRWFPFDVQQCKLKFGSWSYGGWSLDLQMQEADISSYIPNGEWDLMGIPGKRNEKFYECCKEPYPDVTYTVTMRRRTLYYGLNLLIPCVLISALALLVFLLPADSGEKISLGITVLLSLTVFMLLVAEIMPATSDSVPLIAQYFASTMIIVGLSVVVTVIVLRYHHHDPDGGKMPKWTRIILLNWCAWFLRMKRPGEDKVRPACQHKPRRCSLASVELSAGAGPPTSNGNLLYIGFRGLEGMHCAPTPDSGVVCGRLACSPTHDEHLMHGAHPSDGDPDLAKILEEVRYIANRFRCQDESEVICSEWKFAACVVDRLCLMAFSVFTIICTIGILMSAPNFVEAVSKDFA
compound,measurement,setting,value
[125I]c1occc1-c1cnc2c(c1)CC1(CN3CCC1CC3)O2 (stereo unspecified),Ratio,Nucleic Acid [1],0.6
O=S1(=O)c2cc(N3CCN4CCC3CC4)ccc2-c2cccc(F)c21,Ratio Ki,[2],561
same,Ratio Ki,[3],1370
O=[11C](Nc1ccc(Br)cc1)OC1CN2CCC1CC2 (stereo unspecified),Ratio,[4],0.3
[11CH3]c1ccc(OC(=O)N2CCN3CCC2CC3)cc1,Ratio,[4],0.6
same,Ki,[5],46 nM
CN1C[C@H]2CN(c3ccc4c(c3)C(=O)c3cc(N5C[C@@H]6CN([11CH3])[C@@H]6C5)ccc3-4)C[C@H]21,Ki,[6],0.092 nM
O=S1(=O)c2ccc(F)cc2-c2ccc(N3CCN4CCC3CC4)cc21,Ratio Ki,[2],378
same,Ratio Ki,[3],663
O=S1(=O)c2ccccc2-c2c(N3CCN4CCC3CC4)ccc(F)c21,Ratio Ki,[3],210
O=S1(=O)c2ccc(I)cc2-c2ccc(N3CCN4CCC3CC4)cc21,Ratio Ki,[3],63
[11CH3]N1CC2CN(c3ccc(-c4ccccc4)nn3)CC2C1 (stereo unspecified),Ratio,[4],0.2
same,Ki,[7],10.8 nM
[11CH3]n1cccc1-c1nnc(N2CCN3CCC2CC3)o1,Ki,[8],20.4 nM
same,Ki,[9],2.2 nM
same,Ratio,Nucleic Acid [10],1
[18F]c1ccccc1-c1cnc2c(c1)CC1(CN3CCC1CC3)O2 (stereo unspecified),Ratio,[4],0.8
same,Ki,[8],3.3 nM
same,Ki,[11],0.2 nM
O=S1(=O)c2ccc([18F])cc2-c2ccc(N3CCN4CCC3CC4)cc21,Drug uptake,Cerebellum [12],Active
same,Drug uptake,[13],Active
same,Drug uptake,Cerebellum [14],Active
same,Drug uptake,Cerebellum [15],80%
same,Drug uptake,[16],Active
same,Ratio,Nucleic Acid [17],3.1
same,Drug uptake,Cerebellum [18],Not Active
same,Ratio,Nucleic Acid [19],2
same,Ratio,Cerebellum [20],4.5
same,Drug uptake,Brain,Not Active
same,Drug uptake,Thalamus,Active
same,Drug uptake,[21],Not Active
same,Drug uptake,Striatum,Active
same,Drug uptake,Cerebellum [22],Active
same,Activity,Mus musculus [23],Non-toxic
same,Drug uptake,Hippocampus [24],Active
same,Drug uptake,Hippocampus [25],Not Active
same,Ratio,Nucleic Acid [26],2
same,Activity,Mus musculus [27],Non-toxic
[11CH3]N1CC2CN(c3ccc(-c4ccc5[nH]ccc5c4)nn3)CC2C1 (stereo unspecified),Ratio,Nucleic Acid [28],0.5
same,Ki,[6],0.24 nM
[18F]c1ccc(-c2nnc(N3CCN4CCC3CC4)o2)cc1,Ratio,[4],0.4
same,Ratio,Nucleic Acid [29],0.8
same,Ki,[8],38 nM
same,Ki,[6],11.6 nM
[11CH3]N1CC2CN(c3ccc4oc5ccccc5c(=O)c4c3)CC2C1 (stereo unspecified),Ki,[11],11 nM
O=S1(=O)c2ccccc2-c2ccc(N3CCN4CCC3CC4)c(F)c21,Ratio Ki,[3],66
